Source: ChEMBL document CHEMBL1140051, “Discovery of novel Cdc25 phosphatase inhibitors with micromolar activity based on the structure-based virtual screening” (J Med Chem, 2008)

Assays:
[1] = target: T1, M-phase inducer phosphatase 1 (Homo sapiens, UniProt P30304); assay: Inhibition of Cdc25A (336-523) expressed in Escherichia coli
T1 sequence (P30304 whole entry): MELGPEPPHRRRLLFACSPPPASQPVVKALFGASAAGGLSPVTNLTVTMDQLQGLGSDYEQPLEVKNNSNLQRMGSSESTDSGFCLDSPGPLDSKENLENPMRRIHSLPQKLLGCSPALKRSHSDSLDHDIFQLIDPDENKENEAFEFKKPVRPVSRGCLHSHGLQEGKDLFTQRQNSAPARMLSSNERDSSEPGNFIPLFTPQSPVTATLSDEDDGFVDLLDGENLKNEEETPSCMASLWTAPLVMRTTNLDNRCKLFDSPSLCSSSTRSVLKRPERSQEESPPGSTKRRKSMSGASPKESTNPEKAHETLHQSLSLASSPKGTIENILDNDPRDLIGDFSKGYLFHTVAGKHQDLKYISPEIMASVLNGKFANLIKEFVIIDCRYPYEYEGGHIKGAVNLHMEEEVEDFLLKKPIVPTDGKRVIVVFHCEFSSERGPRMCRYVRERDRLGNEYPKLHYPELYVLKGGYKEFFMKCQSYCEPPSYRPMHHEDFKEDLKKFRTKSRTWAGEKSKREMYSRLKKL
In short: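 Inhibitor added in DMSO. 20 min at room temperature, stopped with 1 mM orthovanadate (final). IC50 determined at least three times and averaged.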

[2] = target: T1, M-phase inducer phosphatase 1; assay: Binding affinity to Cdc25A (336-523) expressed in Escherichia coli by steady-state kinetic assay
[3] = target: T2, M-phase inducer phosphatase 2 (Homo sapiens, UniProt P30305); assay: Inhibition of Cdc25B (378-566) expressed in Escherichia coli
T2 sequence (P30305 whole entry): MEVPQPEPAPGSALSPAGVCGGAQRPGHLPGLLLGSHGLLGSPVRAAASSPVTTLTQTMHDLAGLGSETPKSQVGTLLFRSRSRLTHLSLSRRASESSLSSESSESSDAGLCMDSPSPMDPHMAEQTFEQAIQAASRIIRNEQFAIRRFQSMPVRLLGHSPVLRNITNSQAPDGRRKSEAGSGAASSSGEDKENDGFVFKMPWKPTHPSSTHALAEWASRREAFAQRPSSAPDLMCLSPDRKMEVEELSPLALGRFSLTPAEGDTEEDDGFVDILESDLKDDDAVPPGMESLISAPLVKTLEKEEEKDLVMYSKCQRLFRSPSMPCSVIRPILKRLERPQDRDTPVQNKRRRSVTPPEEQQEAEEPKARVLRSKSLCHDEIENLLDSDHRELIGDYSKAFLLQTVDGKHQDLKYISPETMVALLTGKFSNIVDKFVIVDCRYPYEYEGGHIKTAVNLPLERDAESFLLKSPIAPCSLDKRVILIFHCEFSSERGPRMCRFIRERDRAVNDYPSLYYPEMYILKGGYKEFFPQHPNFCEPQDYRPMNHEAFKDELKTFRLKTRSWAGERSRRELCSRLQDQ

[4] = target: T3, M-phase inducer phosphatase 1 (Homo sapiens) (UniProt P30304); assay: Inhibition of Cdc25A (336-523) expressed in Escherichia coli at 50 uM
T3 sequence (whole entry): T1 sequence (P30304 whole entry)

[5] = target: T4, M-phase inducer phosphatase 2 (Homo sapiens) (UniProt P30305); assay: Inhibition of Cdc25B (378-566) expressed in Escherichia coli at 50 uM
T4 sequence (whole entry): T2 sequence (P30305 whole entry)

[6] = Inhibition of Cdc25B R544A mutant
[7] = Inhibition of Cdc25A R501A mutant
[8] = Inhibition of Cdc25A R501K mutant
[9] = Inhibition of Cdc25B R544K mutant

| SMILES | IC50 [1] | Ki [2] | IC50 [3] | inhibition [4] | inhibition [5] | IC50 [6] | IC50 [7] | IC50 [8] | IC50 [9] |
| --- | --- | --- | --- | --- | --- | --- | --- | --- | --- |
| Cc1ccc(/N=C2N=C(O)/C(=C/C=C/c3ccco3)S\2)cc1C | 4.27 µM | 21.4 µM | 5.44 µM |  |  |  |  |  |  |
| Cc1ccc(NC2=NC(=O)/C(=C/C=C/c3ccco3)S2)cc1C |  |  |  | > 70% | > 70% |  |  |  |  |
| Cc1ccc(-c2nnc(SCC(=O)c3ccc(O)c(O)c3)n2-c2ccc(Cl)cc2)cc1 |  |  |  | > 70% | > 70% |  |  |  |  |
| CC1=C(SCCO)C(=O)c2ccccc2C1=O | 4.56 µM |  | 23.6 µM |  |  |  |  |  |  |

More lines, now with the values ahead:

| IC50 [1] | Ki [2] | IC50 [3] | inhibition [4] | inhibition [5] | IC50 [6] | IC50 [7] | IC50 [8] | IC50 [9] | SMILES |
| --- | --- | --- | --- | --- | --- | --- | --- | --- | --- |
| 3.31 µM | 29.2 µM | 12.6 µM | > 70% | > 70% |  |  |  |  | N#CC1=C(S)N(c2ccccc2)C(/C=C/c2ccc(-c3ccc(Cl)cc3)o2)NC1=O (configuration not stated) |
| 4.07 µM | 20.4 µM | 14.2 µM | > 70% | > 70% | 16 µM | 12.1 µM | 6.09 µM | 17.4 µM | COc1ccc(-n2nnc(SCC(=O)c3ccc(O)c(O)c3)n2)cc1 |
| 3.28 µM |  | 4.67 µM | > 70% | > 70% |  |  |  |  | C=CCn1c(SCC(=O)c2ccc(O)c(O)c2)nnc1-c1cccc(Cl)c1 |
